Measurements from ChEMBL document CHEMBL1135916, “Design, synthesis, and structure-activity relationship of pyridyl imidazolidinones: a novel class of potent and selective human enterovirus 71 inhibitors” (J Med Chem, 2002).

Columns and labels:
[1] = tested on: Enterovirus A71; experiment: Inhibition concentration against EV-71; type: functional, organism-based; conditions: Enterovirus A
[2] = (§1) Cytotoxicity against human rhabdomyosarcoma (RD) cells; type: functional; conditions: Homo sapiens, RD
[3] = Cytotoxicity against human normal skin fibroblast (D551) cells; type: cell-based
How it was run: (§2)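 Test compound at various concentrations added to D551 (human normal skin fibroblast), WI38 (human normal lung fibroblast) or RD cells; incubated 96 h at 37 °C; cells harvested and viable cells counted by trypan blue staining. Triplicate, at least twice.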

[4] = tested on: Coxsackievirus; experiment: Inhibition concentration against coxsackie virus A10; type: functional, organism-based
How it was run: (§3)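 Plaque reduction on Vero cell monolayers infected to give about 50-100 plaques per monolayer in virus control; test compound diluted into agar-medium overlay; 96 h at 35 °C, crystal violet staining, plaques counted. […] Triplicate well means, at least two experiments.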

[5] = tested on: Coxsackievirus; experiment: Inhibition concentration against coxsackie virus A16; type: functional, organism-based; how it was run: as §3
[6] = tested on: Coxsackievirus; experiment: Inhibition concentration against coxsackie virus A24; type: functional, organism-based; how it was run: as §3
[7] = tested on: Coxsackievirus; experiment: Inhibition concentration against coxsackie virus A9; type: functional, organism-based; how it was run: as §3
[8] = tested on: Coxsackievirus; experiment: Inhibition concentration against coxsackie virus B1; type: functional, organism-based; how it was run: as §3
[9] = tested on: Coxsackievirus; experiment: Inhibition concentration against coxsackie virus B2; type: functional, organism-based; how it was run: as §3
[10] = tested on: Coxsackievirus; experiment: Inhibition concentration against coxsackie virus B3; type: functional, organism-based; how it was run: as §3
[11] = tested on: Coxsackievirus; experiment: Inhibition concentration against coxsackie virus B4; type: functional, organism-based; how it was run: as §3
[12] = tested on: Coxsackievirus; experiment: Inhibition concentration against coxsackie virus B5; type: functional, organism-based; how it was run: as §3
[13] = tested on: Coxsackievirus; experiment: Inhibition concentration against coxsackie virus B6; type: functional, organism-based; how it was run: as §3
[14] = tested on: Enterovirus; experiment: Inhibition concentration against echovirus 29; type: functional, organism-based; how it was run: as §3
[15] = tested on: Enterovirus; experiment: Inhibition concentration against echovirus 9; type: functional, organism-based; how it was run: as §3
[16] = tested on: Enterovirus; experiment: Inhibition Concentration against enterovirus 68; type: functional, organism-based; how it was run: as §3
[17] = tested on: Enterovirus; experiment: Inhibition concentration against EV-71 (1743) genotype B; type: functional, organism-based; how it was run: as §3
[18] = tested on: Enterovirus; experiment: Inhibition concentration against EV-71 (2086) genotype C; type: functional, organism-based; how it was run: as §3
[19] = tested on: Enterovirus; experiment: Inhibition concentration against EV-71 (2231) genotype C; type: functional, organism-based; how it was run: as §3
[20] = tested on: Enterovirus; experiment: Inhibition concentration against EV-71 (BrCR) genotype A; type: functional, organism-based; how it was run: as §3
[21] = tested on: Human alphaherpesvirus 2; experiment: Inhibition concentration against herpes simplex virus; type: functional, organism-based; how it was run: as §3
[22] = tested on: unidentified influenza virus; experiment: Inhibition concentration against influenza A (WSN); type: functional, organism-based
How it was run: (§4)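 Plaque reduction assay on Vero cell monolayers. Virus was added at a dose giving about 50-100 plaques per monolayer in virus controls. Compound was diluted into the agar-medium overlay, tested up to 25 µM. Plates were incubated 96 h at 35 °C, stained with crystal violet, and plaques counted.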

[23] = tested on: unidentified influenza virus; experiment: Inhibition concentration against influenza B […]; type: functional, organism-based; how it was run: as §4
[24] = tested on: Enterovirus; experiment: Inhibition concentration against human rhinovirus 14; type: functional, organism-based; how it was run: as §3
[25] = tested on: Enterovirus; experiment: Inhibition concentration against human rhinovirus 2; type: functional, organism-based; how it was run: as §3
[26] = Cytotoxicity against human normal skin fibroblast (W138) cells; type: cell-based; conditions: W138 normal skin fibroblast cells; how it was run: as §2
[27] = Selectivity index (D551/EV71) of the compound; type: functional
[28] = Selectivity index (RD/EV71) of the compound; type: functional
[29] = Selectivity index (W138/EV71) of the compound; type: functional
[30] = as §1; type: functional; how it was run: as §2
[31] = selectivity index of the compound; type: functional
[32] = D551 normal skin fibroblast cells

O=C1N(CCCCCCCOc2ccc(Br)cc2)CCN1c1ccncn1
IC50 [1]: > 25 µM | CC50 [2]: > 25 µM

O=C1N(CCCCCCOc2ccc(C(F)(F)F)cc2)CCN1c1ccccc1
IC50 [1]: 12 µM | CC50 [2]: > 25 µM

O=C1N(CCCCCCOc2ccc(Br)cc2)CCN1c1ccncc1
CC50 [3, 32]: 46 µM | IC50 [4]: 5.88 µM | IC50 [5]: > 25 µM | IC50 [6]: 0.55 µM | IC50 [7]: 0.77 µM | IC50 [8]: 5.1 µM | IC50 [9]: > 25 µM | IC50 [10]: > 25 µM | IC50 [11]: > 25 µM | IC50 [12]: > 25 µM | IC50 [13]: > 25 µM | IC50 [14]: > 25 µM | IC50 [15]: 2.82 µM | IC50 [16]: 2.13 µM | IC50 [17]: 0.6 µM | IC50 [18]: 0.31 µM | IC50 [19]: 1.15 µM | IC50 [20]: 1.26 µM | IC50 [21]: > 25 µM | IC50 [1]: 0.35 µM | IC50 [22]: > 25 µM | IC50 [23]: > 25 µM | IC50 [24]: 11.6 µM | IC50 [25]: > 25 µM | CC50 [2]: > 25 µM | CC50 [26]: 50 µM | Selectivity index [27]: 148 | Selectivity index [28]: > 71 | Selectivity index [29]: 161

O=C1N(CCCCCOc2ccc(C(F)(F)F)cc2)CCN1c1ccncn1
IC50 [1]: > 25 µM | CC50 [2]: > 25 µM

O=C1N(CCCCCCCOc2ccc(Cl)cc2)CCN1c1cccnc1
IC50 [1]: 1.43 µM | CC50 [2]: > 25 µM

O=C1N(CCCCCCOc2ccc(F)cc2)CCN1c1ccncc1
IC50 [1]: 3.01 µM | CC50 [30]: > 25 µM

O=C1N(CCCCCOc2ccc(Br)cc2)CCN1c1ccncc1
CC50 [3, 32]: 50 µM | IC50 [1]: 0.5 µM | CC50 [30]: > 25 µM | CC50 [26]: 65 µM | Selectivity index [27]: 100 | Selectivity index [28]: > 50 | Selectivity index [29]: 130

O=C1N(CCCCCCOc2ccc(Cl)cc2)CCN1c1ccncc1
IC50 [1]: 1.5 µM | CC50 [2]: > 25 µM

O=C1N(CCCCCCOc2ccc(Br)cc2)CCN1c1cccnc1
IC50 [1]: 2.07 µM | CC50 [2]: > 25 µM

O=C1N(CCCCCCOc2cccc3cccnc23)CCN1c1ccncc1
IC50 [1]: > 25 µM | CC50 [2]: > 25 µM

Cc1ccc(OCCCCCCN2CCN(c3cccnc3)C2=O)cc1
IC50 [1]: > 25 µM | CC50 [2]: > 25 µM

O=C1N(CCCCCCOc2ccc(-c3cccs3)cc2)CCN1c1ccncc1
CC50 [3, 32]: 46 µM | IC50 [1]: 0.3 µM | CC50 [30]: > 25 µM | CC50 [26]: 60 µM | Selectivity index [27]: 153 | Selectivity index [28]: > 83 | Selectivity index [31]: 200

O=C1N(CCCCCCOc2ccc(Br)cc2)CCN1c1ccncn1
IC50 [1]: > 25 µM | CC50 [2]: > 25 µM

O=C1N(CCCCCOc2ccc(-c3ccc(Cl)cc3)cc2)CCN1c1ccncc1
CC50 [3]: 6 µM | IC50 [1]: 0.06 µM | CC50 [2]: 6.25 µM | CC50 [26]: 32 µM

O=C1N(CCCCCCOc2ccc(C(F)(F)F)cc2)CCN1c1ccncn1
IC50 [1]: > 25 µM | CC50 [2]: > 25 µM

O=C1N(CCCCCCOc2ccc(Cl)cc2)CCN1c1ccccc1
IC50 [1]: 10.8 µM | CC50 [2]: > 25 µM

COc1ccc(-c2ccc(OCCCCCN3CCN(c4ccncc4)C3=O)cc2)cc1
CC50 [3, 32]: > 100 µM | IC50 [1]: 0.34 µM | CC50 [2]: > 25 µM | CC50 [26]: > 100 µM | Selectivity index [27]: > 294 | Selectivity index [28]: > 74 | Selectivity index [29]: > 294

COc1ccc(OCCCCCCN2CCN(c3ccncc3)C2=O)c(Cl)c1
IC50 [1]: > 25 µM | CC50 [2]: > 25 µM

O=C1N(CCCCCCCOc2ccc(Cl)cc2)CCN1c1ccncc1
IC50 [1]: 0.66 µM | CC50 [2]: > 25 µM

O=C1N(CCCCCCOc2c(Cl)cccc2Cl)CCN1c1ccncc1
IC50 [1]: > 25 µM | CC50 [2]: > 25 µM

CN(C)c1cccc(OCCCCCCN2CCN(c3ccncc3)C2=O)c1
IC50 [1]: > 25 µM | CC50 [2]: > 25 µM

O=C1N(CCCCCOc2ccc(-c3cccs3)cc2)CCN1c1ccncc1
IC50 [1]: 0.58 µM | CC50 [30]: > 25 µM

O=C1N(CCCCCOc2ccc(C(F)(F)F)cc2)CCN1c1ccncc1
IC50 [1]: 1.35 µM | CC50 [2]: 12.5 µM

O=C1N(CCCCCCOc2ccc(-c3ccoc3)cc2)CCN1c1ccncc1
IC50 [1]: 0.58 µM | CC50 [2]: > 25 µM

CSc1ccc(OCCCCCCN2CCN(c3ccncc3)C2=O)cc1
IC50 [1]: 4.96 µM | CC50 [30]: > 25 µM

O=C1N(CCCCCOc2ccc(Br)cc2)CCN1c1ccnc(Cl)c1
IC50 [1]: > 25 µM | CC50 [2]: > 25 µM
